Screening data (PubChem BioAssay)
This is one part of a sample in which hits are shown more often than they occur.
WNV NS2B-NS3 inh: inhibitors of WNV NS2B-NS3 protease, primary screen, biochemical, fluorogenic substrate. Genome polyprotein (West Nile virus), P06935. fluorogenic substrate Ex360/Em465; stronger effect = lower value. z-score (test concentration not listed). 0.18% of 65,000 active; in the data active means z-score below about -3
DAT uptake mod: changed hDAT dopamine uptake under cocaine IC80, either direction, primary screen, cocaine antagonist project, cell-based, LLC-PK1 hDAT, [14C]-dopamine uptake, MLSMR; LLC-PK1 hDAT cells, [14C]-dopamine uptake with cocaine IC80; actives deviate in either direction; B-score at 10 µM; 1.3% of 110,000 active; Sodium-dependent dopamine transporter (Homo sapiens), Q01959; AID 449768, 2010;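 active means Z score or B-score, a plate-position-corrected score, falls beyond the plate's 99.7% confidence bounds, in either direction; inactive means both scores lie inside the 99.7% bounds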;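 further: scored against the spread of the other compound wells on the same plate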
Target sequence (Q01959 whole entry, looked up): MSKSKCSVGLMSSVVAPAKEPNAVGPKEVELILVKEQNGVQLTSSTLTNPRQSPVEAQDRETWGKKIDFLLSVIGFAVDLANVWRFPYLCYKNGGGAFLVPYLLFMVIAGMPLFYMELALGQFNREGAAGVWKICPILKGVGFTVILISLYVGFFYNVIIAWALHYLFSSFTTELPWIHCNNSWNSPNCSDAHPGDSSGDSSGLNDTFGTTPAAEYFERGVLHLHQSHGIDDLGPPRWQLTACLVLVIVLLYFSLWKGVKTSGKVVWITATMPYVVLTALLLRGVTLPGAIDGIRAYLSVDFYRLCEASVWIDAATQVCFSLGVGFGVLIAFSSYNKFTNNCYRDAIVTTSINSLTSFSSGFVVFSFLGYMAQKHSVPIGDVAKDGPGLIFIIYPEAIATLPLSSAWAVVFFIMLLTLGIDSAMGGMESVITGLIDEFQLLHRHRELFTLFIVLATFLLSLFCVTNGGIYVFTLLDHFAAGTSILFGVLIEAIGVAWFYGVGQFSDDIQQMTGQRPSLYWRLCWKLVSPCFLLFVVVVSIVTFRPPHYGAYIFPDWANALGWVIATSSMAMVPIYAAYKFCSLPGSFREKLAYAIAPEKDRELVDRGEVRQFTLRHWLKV
AP complement: alternative complement pathway inhibitors, primary screen, biochemical, ELISA, human serum, orthogonally pooled compounds; 0.08% of 62,000 active; LPS-coated ELISA, C3 deposition; tested in compound mixtures; inhibition, % at 5 µM;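 active means inhibition above 30% in each of the two pooled mixtures holding the compound, so the lower value exceeds 30%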;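 further: 0% = serum in Mg-EGTA without compound and 100% = EDTA serum blank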
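Test system – human serum alternative complement pathway, C3 deposition on LPS-coated wells · Buffer or medium – diluted human serum in Mg2+-EGTA GVB++ · Compound dosing – 5 µM each compound, pools of ten, 50 µM per pool · Schedule – 1 h serum-compound exposure at 37 °C · Measured by – Anti-C3 ELISA, OD 450 nm · Read-out basis – percent inhibition of C3 deposition onto LPS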
D1 mod: D1 CRE-luciferase signal change, two-sided – cell-based, HEK293 D1, dopamine EC30, D1 allosteric modulator project, primary screen | D(1A) dopamine receptor (Homo sapiens), P21728 | dopamine EC30 potentiation; actives deviate in either direction | B-score at 10 µM | 5.9% of 58,000 active | AID 641, 2007;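 active means luminescence count or its row- and column-corrected plate score outside the 99.7% band of the plate's sample wells, on either side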
D1 PAM confirm: D1 receptor positive allosteric modulators, retest, confirmation, cell-based, HEK293 D1, CRE-luciferase, duplicate; shares compounds with D1 mod; dopamine EC30 potentiation; stronger effect = higher value; luminescence at 10 µM; 88% of 2,200 active; AID 642, 2007;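 active means luminescence in either of two replicates above the same-plate mean plus 3 SD of the low-dose dopamine control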
D1 ag no DA: D1 receptor agonism without dopamine, confirmation, mechanism study for D1 allosteric modulator project, cell-based, HEK293 D1, CRE-luciferase, secondary assay 1 | 0.8% of 1,900 active | shares compounds with D1 mod | luminescence at 10 µM | luminescence, no dopamine; stronger effect = higher value; in the data active means luminescence above about 3900
Isoprot counter: alters isoproterenol CRE-luciferase response in HEK293 cells; shares compounds with D1 mod; HEK293 D1 CRE-luciferase, isoproterenol EC30 counter-screen; stronger effect = higher value; luminescence at 10 µM; 63% of 2,200 active;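 active means luminescence in either replicate above plate mean of wells with a partly effective reference agonist dose plus 3 SD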;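 further: isoproterenol raises cAMP through native beta-adrenoceptor Gs so signal bypasses D1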
* marks the source's active call; other numbers are inactive results; / = no result given.

SMILES | WNV NS2B-NS3 inh | DAT uptake mod | AP complement | D1 mod | D1 PAM confirm | D1 ag no DA | Isoprot counter
Cc1noc(NS(=O)(=O)c2ccc(NC(=O)Nc3ccc(Cl)c(Cl)c3)cc2)c1C | 2.5 | 0.069 | -20 | -2.6 | / | / | /
Cn1c(=O)c2c(nc(SCC(=O)NCc3ccc4c(c3)OCO4)n2Cc2ccc(Cl)cc2)n(C)c1=O | / | 0.85 | / | / | / | / | /
CCc1nc(N2CCN(Cc3ccc4c(c3)OCO4)CC2)c2oc3ccccc3c2n1 | / | 0.87 | / | / | / | / | /
CCOc1ccc(NC(=O)Cn2nnc(C(=O)NCc3ccccc3OC)c2N)cc1 | 1 | 0.71 | 11 | 4.3* | 4744 | 1560 | 2724
O=c1o[nH]c(-c2ccccc2)c1C1=NCCCCC1 | 0.93 | -1.3 | -28 | 9* | 6360 | 1616 | 2536
Cc1cc(C)c2c(c1)-c1cc(C)nn1C(c1ccc3c(c1)OCO3)N2 (stereo unspecified) | 0.44 | -0.47 | -13 | 4.4* | 10424* | / | 2824*
COC(=O)C(C)Sc1nc2c(c(=O)[nH]c(=O)n2C)n1CCC(C)C (stereo unspecified) | -0.16 | 0.74 | / | 9.9* | 21460* | 1708 | 5984*
COC(=O)CCn1nnc(-c2cccs2)n1 | -0.5 | 0.14 | 4 | -0.3 | / | / | /
CCOC(=O)C1CCN(S(=O)(=O)c2ccc(OC)c(OC)c2)CC1 | / | -0.9 | / | / | / | / | /
O=C(Cc1cccs1)Nc1nnc(Cc2ccccc2)s1 | / | 0.18 | / | / | / | / | /
Fc1ccccc1CSc1nnnn1-c1ccc2c(c1)OCO2 | 1.1 | -0.54 | 11 | 5.1* | 11056* | 1596 | 3348
CC(=O)c1cc(C#N)c(SCC(=O)OC(C)(C)C)nc1C | 2.2 | 0.11 | 25 | 3.4* | 10808* | 1660 | 4640
Cc1occc1-c1nnc(SCC(=O)NC(=O)NC(C)C)n1N | 0.54 | 2 | 4 | -0.82 | / | / | /
CCN(CC)S(=O)(=O)c1cccc(-c2nnc(SCCOc3ccc(Cl)cc3)o2)c1 | 0.59 | -0.76 | 6 | -1.8 | / | / | /
CCC(=O)N1c2ccccc2-c2nnc(SC)nc2OC1c1ccc(OC)c(OC)c1 (stereo unspecified) | 0.66 | 0.76 | 5 | 0.18 | / | / | /
CC(C)Sc1nc(C(F)(F)F)cc(=O)n1-c1ccccc1 | / | 1.5 | / | / | / | / | /
CCOC(=O)c1cccc(NC(=O)CCc2nc(-c3ccc(C)cc3)no2)c1 | 1.6 | 0.15 | -5 | -0.085 | / | / | /
CC(C)Sc1nc2c(c(=O)n1C)SC(C)C2 (stereo unspecified) | -1.2 | -0.18 | 26 | 3.4* | 8852* | 1524 | 2736
COc1nc(N2CCOCC2)nc(-n2cccc2)n1 | -1.1 | -1.3 | 5 | 17* | 12956* | 1432 | 5204*
COc1ccc(-c2noc(CN(C(=O)c3ccc(OC(C)=O)cc3)C(C)C)n2)cc1OC | 0.19 | 0.72 | 14 | 3.9* | 7848* | 1480 | 3484*
O=C1C2C3C=CC(C3=C(c3ccccc3)c3ccccc3)C2C(=O)N1Cc1ccccc1 (stereo unspecified) | / | 0.072 | / | / | / | / | /
CN(Cc1ccccc1)c1nc2c(c(=O)[nH]c(=O)n2C)n1Cc1ccccc1Cl | 0.81 | -0.53 | 5 | 17* | 21184* | 1740 | 8160*
Cc1ccc(-n2c(SCC(=O)OC(C)C)nnc2-c2cnccn2)cc1 | -0.46 | 0.00012 | -6 | 4.6* | 8068* | 1636 | 2948
CC1(C)Cc2cccc(OCC(=O)Nc3cc(C(F)(F)F)ccc3N3CCOCC3)c2O1 | / | -0.019 | / | / | / | / | /
NC(=O)C1CCN(C(=O)c2ccc(NC3=NC4CS(=O)(=O)CC4S3)cc2)CC1 (stereo unspecified) | / | -0.31 | / | / | / | / | /
SMILES | WNV NS2B-NS3 inh | DAT uptake mod | AP complement | D1 mod | D1 PAM confirm | D1 ag no DA | Isoprot counter
COc1ccc(NC(=O)CN(c2ccc(C(C)C)cc2)S(=O)(=O)c2c(C)noc2C)cc1OC | -0.68 | -0.075 | 5 | 3* | 4788 | 1104 | 2228
CC(=O)Oc1ccc(OC(C)=O)c(SCCCCCN2CCOCC2)c1 | / | -2.2 | / | / | / | / | /
CC(C)n1nnnc1-c1cc(Cl)cc(Cl)c1 | / | 1.2 | / | / | / | / | /
N#CC1=C(SCC(=O)NC23CC4CC(CC(C4)C2)C3)NC(=O)C(C#N)C12CCCCC2 (stereo unspecified) | 0.55 | -0.83 | -1 | -0.44 | / | / | /
CCOc1cc2[nH]c(=O)n(Cc3cccc(OC)c3)c(=O)c2cc1OCC | 0.08 | 0.017 | -1 | 17* | 22168* | 1776 | 4764*
C=C(C)CSc1nc2c(cc1C#N)CCC2 | 1.1 | -1.5 | 22 | 5* | 8952* | 1892 | 3020
Cc1ccc(-n2c(=O)[nH]c3cc(C(=O)NC4CCN(Cc5ccccc5)CC4)ccc3c2=O)cc1 | / | -1.3 | / | / | / | / | /
COCc1cc(C)nc(NC2CCCCC2)c1C#N | 0.58 | 0.12 | 7 | 3.5* | 5216 | 1592 | 2852
Nc1nc(CN2CCN(c3ccccn3)CC2)nc(Nc2ccc(Cl)cc2)n1 | 0.22 | 2 | 13 | 4.3* | 6700* | 1548 | 3416
O=C(COc1ccccc1)Nc1ccc(-c2nnc(-c3ccco3)o2)cc1 | 1.5 | -1.1 | -2 | -0.23 | / | / | /
COc1cc(C(=O)Nc2ccccn2)cc(OC)c1OC | 0.76 | 0.01 | / | / | / | / | /
O=C(NC12CC3CC(CC(C3)C1)C2)C12CC3CC(C1)CC(n1cnc(Cl)n1)(C3)C2 | / | -0.11 | / | / | / | / | /
COC(=O)c1ccc(CSc2nc3c(cnn3-c3ccc(F)cc3)c(=O)[nH]2)o1 | -0.2 | 0.44 | 4 | 5.3* | 9428* | 1608 | 3288
CCCOn1c(OCC(C)C)nc2ccccc2c1=O | -0.17 | -1.5 | -10 | 4.5* | 12220* | 1508 | 3724*
CCOC(=O)c1c(C2CC2)csc1NC(C)=O | -1.8 | -0.43 | 12 | 4.9* | 9548* | 1704 | 3168
Cc1ccc(NC(=O)Nc2nc(-c3ccc(C)s3)cs2)cc1 | / | -0.5 | / | / | / | / | /
CSc1ccccc1-n1nnnc1SCc1ccccc1 | 0.14 | 0.7 | 6 | 3.8* | 7588* | / | 2572
CCOC(=O)c1cnc(-n2nc(C)cc2C)nc1Nc1ccc2c(c1)OCO2 | 1.5 | / | -1 | 1.8 | / | / | /
C=CCNc1sc(C(=O)C(C)(C)C)c(N)c1C#N | 1.3 | -0.02 | -10 | 9.3* | 21312* | 1684 | 2876
Cc1ccc(-c2cc(C(F)F)nc(NCC3CCCO3)n2)cc1 (stereo unspecified) | 0.42 | 1.3 | 0 | 3.3* | 14888* | / | 3624*
CCC(=O)N1c2ccc(S(=O)(=O)CCC(=O)NC3CCCC3)cc2CC1C (stereo unspecified) | 0.56 | 0.3 | 3 | 0.13 | / | / | /
Cc1cc(N2C(=O)C3CC=CCC3C2=O)no1 (stereo unspecified) | / | -0.62 | / | / | / | / | /
CC(C)(C)c1cc(Cc2ccccc2)[nH]n1 | -1.6 | -0.075 | 24 | -0.0078 | / | / | /
